{
  "source": "ChEMBL document CHEMBL1933026",
  "about": "“Synthesis and biological evaluation of molecular probes based on the 9-methylstreptimidone derivative DTCM-glutarimide” (Bioorg Med Chem Lett, 2012)",
  "key": {"RAW264.7 [1]": {"tested_on": "RAW264.7", "test": "Antiinflammatory activity in mouse RAW264.7 cells assessed as inhibition of LPS-induced NO production treated for 2 hrs before LPS challenge measured after 20 hrs by Griess method", "type": "functional, cell-based", "summary_of_the_method": "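RAW264.7 macrophages grown in DMEM with 10% FBS, seeded at 1 × 10⁵ cells/ml and used next day. Pretreated with compound 2 h, then stimulated with LPS […] for 20 h. Nitrite in the medium read with Griess reagent.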"}, "[2]": {"test": "(§1) Cytotoxicity against LPS-induced mouse RAW264.7 cells treated 2 hrs before LPS challenge measured after 20 hrs by MTT assay", "type": "cell-based", "conditions": "mouse, LPS-induced RAW264.7 cells; read-out: ED50", "summary_of_the_method": "(§2)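 RAW264.7 cells seeded at 1 × 10⁵ cells/ml and treated the next day with compound for 2 h, followed by LPS for 20 h. MTT solution then added and cells held 4 h at 37 °C in 5% CO₂. Viability read as absorbance at 570 nm.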"}, "RAW264.7 [3]": {"tested_on": "RAW264.7", "test": "as §1", "type": "cell-based", "conditions": "Mus musculus, RAW264.7", "summary_of_the_method": "as §2"}, "RAW264.7 [4]": {"tested_on": "RAW264.7", "test": "Antiinflammatory activity in mouse RAW264.7 cells assessed as inhibition of LPS-induced iNOS expression at 1 to 10 ug/ml treated 2 hrs before LPS challenge measured after 24 hrs by Western blotting", "type": "functional, cell-based", "summary_of_the_method": "(§3)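 RAW264.7 cells in DMEM with 10% FBS. Incubated with or without compound for 2 h, then stimulated with LPS 1 µg/ml for 24 h. Total cell lysates analysed for iNOS protein by Western blotting.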"}, "RAW264.7 [5]": {"tested_on": "RAW264.7", "test": "Inhibition of LPS-induced NF-kappaB activation in mouse RAW264.7 cells at 10 ug/ml treated 2 hrs before LPS challenge measured after 30 mins by electrophoretic mobility shift assay", "type": "cell-based", "summary_of_the_method": "(§4)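 RAW264.7 cells pretreated 2 h, then stimulated with LPS for 30 min. Nuclear extracts prepared by the Andrews–Faller method. 5 µg protein incubated 20 min at RT with poly(dI-dC) and a ³²P-labelled NF-κB oligonucleotide in Tris-HCl pH 7.0 buffer with NaCl, EDTA, DTT, glycerol and NP-40. Complexes resolved on a 4% native polyacrylamide gel in TBE.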"}, "RAW264.7 [6]": {"tested_on": "RAW264.7", "test": "Inhibition of LPS-induced NF-kappaB activation in mouse RAW264.7 cells at 3 ug/ml treated 2 hrs before LPS challenge measured after 30 mins by electrophoretic mobility shift assay", "type": "cell-based", "summary_of_the_method": "as §4"}, "RAW264.7 [7]": {"tested_on": "RAW264.7", "test": "Antiinflammatory activity in mouse RAW264.7 cells assessed as inhibition of LPS-induced iNOS expression at 0.3 to 3 ug/ml treated 2 hrs before LPS challenge measured after 24 hrs by Western blotting", "type": "functional, cell-based", "summary_of_the_method": "as §3"}},
  "note": "Calls of active or inactive are those of the source. The calls are words filed in the database; no cut-off is given here.",
  "data": [
    {"smiles": "O=C(CCCC[C@@H]1SC[C@@H]2NC(=O)N[C@@H]21)NCCCCCCCCCCCCNC(=O)CC1CC(=O)NC(=O)C1", "values": [
      {"measurement": "IC50", "setting": "RAW264.7 [1]", "value": "> 30", "unit": "µg/mL"},
      {"measurement": "CC50 at 20 h", "setting": "[2]", "value": "> 30", "unit": "µg/mL"}
    ]},
    {"smiles": "[N-]=[N+]=Nc1ccc(C(=O)NCCCCCCCCCCCCSC(=O)CC2CC(=O)NC(=O)C2)cc1", "values": [
      {"measurement": "IC50", "setting": "RAW264.7 [1]", "value": 4.5, "unit": "µg/mL"},
      {"measurement": "CC50 at 20 h", "setting": "[2]", "value": "> 30", "unit": "µg/mL"},
      {"measurement": "IC50", "setting": "RAW264.7 [3]", "value": "> 30", "unit": "µg/mL"},
      {"measurement": "inhibition", "setting": "RAW264.7 [4]", "value": "Active"},
      {"measurement": "inhibition", "setting": "RAW264.7 [5]", "value": "inactive"},
      {"measurement": "inhibition", "setting": "RAW264.7 [6]", "value": "inactive"}
    ]},
    {"smiles": "O=C(CCCC[C@@H]1SC[C@@H]2NC(=O)N[C@@H]21)NCCSC(=O)CC1CC(=O)NC(=O)C1", "values": [
      {"measurement": "IC50", "setting": "RAW264.7 [1]", "value": "> 30", "unit": "µg/mL"},
      {"measurement": "CC50 at 20 h", "setting": "[2]", "value": "> 30", "unit": "µg/mL"}
    ]},
    {"smiles": "CCCCCCCCCCCCSC(=O)CC1CC(=O)NC(=O)C1", "values": [
      {"measurement": "inhibition", "setting": "RAW264.7 [7]", "value": "Active"},
      {"measurement": "inhibition", "setting": "RAW264.7 [5]", "value": "inactive"},
      {"measurement": "inhibition", "setting": "RAW264.7 [6]", "value": "inactive"}
    ]},
    {"smiles": "O=C(CCCC[C@@H]1SC[C@@H]2NC(=O)N[C@@H]21)NCCCCCCCCCCCCSC(=O)CC1CC(=O)NC(=O)C1", "values": [
      {"measurement": "IC50", "setting": "RAW264.7 [1]", "value": 5, "unit": "µg/mL"},
      {"measurement": "CC50 at 20 h", "setting": "[2]", "value": "> 30", "unit": "µg/mL"},
      {"measurement": "IC50", "setting": "RAW264.7 [3]", "value": "> 30", "unit": "µg/mL"},
      {"measurement": "inhibition", "setting": "RAW264.7 [4]", "value": "Active"},
      {"measurement": "inhibition", "setting": "RAW264.7 [5]", "value": "inactive"},
      {"measurement": "inhibition", "setting": "RAW264.7 [6]", "value": "inactive"}
    ]}
  ]
}
